# Screening results from PubChem BioAssay.
# An excerpt weighted towards active compounds, which were near 2.4% of everything screened.
# sPLA2-III inh: Blocks human group III sPLA2 activity; QFRET BODIPY PC-A2 liposome hydrolysis, fluorescence; inhibition, % at 12.2 µM; 370,000 tested, 0.56% active;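 active means inhibition above mean plus 3 SD of compounds lying within the high and low control bounds, cut at about 19% in these data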;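 further: 0% = median of test compound wells and 100% = no enzyme DMSO wells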
# Target sequence (Q9NZ20 whole entry, looked up): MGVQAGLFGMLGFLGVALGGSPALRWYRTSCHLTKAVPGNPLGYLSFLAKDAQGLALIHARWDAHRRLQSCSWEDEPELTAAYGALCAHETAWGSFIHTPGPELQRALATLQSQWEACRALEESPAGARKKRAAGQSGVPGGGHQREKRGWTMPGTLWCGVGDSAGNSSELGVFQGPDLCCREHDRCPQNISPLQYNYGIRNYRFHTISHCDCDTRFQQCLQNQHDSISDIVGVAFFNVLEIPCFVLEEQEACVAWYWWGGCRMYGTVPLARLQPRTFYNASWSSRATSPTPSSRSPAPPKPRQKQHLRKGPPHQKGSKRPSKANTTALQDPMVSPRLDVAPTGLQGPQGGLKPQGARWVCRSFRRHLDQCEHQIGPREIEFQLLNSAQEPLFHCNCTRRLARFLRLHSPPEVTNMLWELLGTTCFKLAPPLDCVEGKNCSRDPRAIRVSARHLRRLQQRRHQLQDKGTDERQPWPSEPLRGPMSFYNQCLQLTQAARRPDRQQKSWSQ
# VIM-2 inhibitor: blocks Pseudomonas aeruginosa VIM-2 metallo-beta-lactamase; purified VIM-2, nitrocefin hydrolysis, epi-absorbance fluorescence; inhibition, % at 5.6 µM; 290,000 tested, 0.89% active; AID 1527;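 active means inhibition above the mean of all tested compounds plus 3 SD, cutoff set per screening run, cut at about 7.5% in these data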;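 further: red hydrolysis product quenches plate fluorescence so inhibitors raise well fluorescence; 0% = enzyme with DMSO and 100% = DMSO without enzyme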
# IMP-1 inhibitor: blocks Pseudomonas aeruginosa IMP-1 metallo-beta-lactamase; purified IMP-1, nitrocefin hydrolysis, epi-absorbance fluorescence; inhibition, % at 5.6 µM; 290,000 tested, 0.45% active; AID 1556;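 active means inhibition above the mean plus 3 SD of all compounds in the same screening run, cut at about 4.5% in these data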;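 further: 0% = IMP-1 with DMSO and 100% = DMSO wells lacking enzyme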
#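 Material – recombinant IMP-1 enzyme, purified · Amount – IMP-1 0.2 nM before substrate addition · Medium – HEPES buffer pH 7.1 with ZnSO4 and Brij 35 · Timing – 25 °C, 15 min preincubation, 25 min reaction · Measured by – plate fluorescence quenching by hydrolysis product, ex 480/em 530 nm · Read-out – percent enzyme inhibition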
# M18AAP inhibitor: PfM18AAP enzyme inhibition | 290,000 tested, 1.2% active | inhibition, % at 7.35 µM | recombinant PfM18AAP, H-Glu-NHMec fluorogenic cleavage;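 active means inhibition above the campaign mean inhibition over all tested compounds plus 3 SD, cut at about 28% in these data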;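 further: 0% = plate median of test compound wells and 100% = 2 mM ZnCl2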
# sPLA2 confirm: human GIII-sPLA2 inhibition, confirmation; recombinant hGIII-sPLA2, BODIPY PC-A2 QFRET fluorescence; shares compounds with sPLA2-III inh; inhibition, % at 12.2 µM; 2,000 tested, 34% active;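 active means mean inhibition across triplicates above the hit cutoff set in the earlier primary screen, cut at about 19% in these data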;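 further: 0% = enzyme with DMSO and 100% = DMSO wells lacking enzyme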
# BODIPY interf: 535nm fluorescence interference, HGIII-sPLA2 counter-screen | shares compounds with sPLA2-III inh | BODIPY FL product fluorescence interference, QFRET | inhibition, % at 12.2 µM | 2,000 tested, 8.5% active;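 active means average inhibition above the solvent-only control mean plus 3 SD, cut at about 6% in these data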;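 further: 0% = DMSO with substrate plus product and 100% = DMSO with substrate alone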
# 535nm interf DR: 535nm optical interference dose response, HGIII-sPLA2 counter-screen; shares compounds with sPLA2-III inh; BODIPY FL product fluorescence interference, cell-free; IC50, µM; 240 tested, under 10 active;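 active means IC50 at or below 10 µM; inactive means IC50 above 10 µM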
# Active calls of the source: *; . = not tested or not shown.
SMILES,sPLA2-III inh,VIM-2 inhibitor,IMP-1 inhibitor,M18AAP inhibitor,sPLA2 confirm,BODIPY interf,others
Oc1cc2c(cc1O)C(c1ccccc1)CNCC2 (centres undefined),1,.,.,.,.,.,
CN(C1=C(N2CCOCC2)C(=O)c2ccccc2C1=O)c1ccccc1,25*,-3,-2,-5,44*,2,535nm interf DR=>122
O=C(NNC(=S)NC(=O)c1ccccc1[N+](=O)[O-])c1ccccc1[N+](=O)[O-],23*,-1,-7,9,24*,0,
Cc1ccc(N2CN(Cc3ccco3)CNC2=S)c(C)c1,25*,-2,-4,2,11,-9,
Oc1c(Cl)cc(Cl)cc1/C=N/NC(=S)NC1CC2C=CC1C2 (centres undefined),45*,-3,-2,8,61*,14*,
O=C(NNC(=S)Nc1ccc(Cl)c(Cl)c1)c1ccccn1,32*,-4,-4,-4,42*,6.5*,
O=C(NNC(=S)NC(=O)c1ccccc1Cl)c1cccc([N+](=O)[O-])c1,25*,-3,-4,12,37*,-1,535nm interf DR=>122
Cc1occc1C(=O)NNC(=S)Nc1ccccc1C(F)(F)F,21*,-2,-4,2,27*,-4,
O=C1c2ccccc2C(=O)c2c1ccc1c(=O)n(-c3ccccc3)[nH]c21,26*,-4,-2,4,20*,-2,
C/C(=N\OCC(=O)Nc1nc2ccccc2s1)c1ccccc1,19*,-2,-2,0,0,-2,
Cc1ccsc1/C=N/Nc1nc(Cl)c(Cl)cc1Cl,4,-4,-2,19,.,.,
CCOC(=O)c1ccc(NC(=O)Nc2nncs2)cc1,-7,.,.,.,.,.,
Fc1cccc(CNC(=S)OC2CCC23CCC(c2ccccc2)CC3)c1 (centres undefined),-1,.,.,.,.,.,
Cc1c(C)n(CCC#N)c2ccccc12,21*,-3,-4,6,9,-2,
O=C(NNC(=S)Nc1ccc(Cl)cc1)c1ccccc1,19*,-6,-2,11,39*,3,535nm interf DR=>122
Cc1ccccc1NC(=O)OC1CCC12CCCCC2 (centres undefined),8,.,.,.,.,.,
COc1ccc(NC(=O)Nc2cnccn2)cc1,22*,-3,-2,2,2,-4,
Nc1ccc(S(=O)(=O)Nc2ccc(Cl)nn2)cc1,22*,-2,-1,1,2,-4,
c1ccc2cc3[nH]c(CNc4nc(N5CCOCC5)nc5c4ncn5-c4ccsc4)nc3cc2c1,-22,.,.,.,.,.,
CC(=O)c1cccc(NC(=O)C2=CN3CCS(=O)(=O)N=C3C=C2)c1,20*,.,.,.,-5,-7,
CCOC(=O)C1=C(C(=O)OCC)N(CC2CCCCC2)CCC1=O,5,.,.,.,.,.,
Cn1nccc1C(=O)N1CCc2ccccc21,87*,1,-2,-4,-1,-1,
S=C(NCCc1ccccc1)N/N=C/c1cccs1,20*,.,.,.,20*,-1,
Cc1cccc(NC(=S)Nc2cccc(C)n2)n1,10,2,-2,-6,.,.,
O=C(CSc1nc2ccccc2c(=O)n1-c1ccc(SC(F)F)cc1)Nc1ccc(N2CCOCC2)cc1,21*,-2,-4,-4,5,-8,
SMILES,sPLA2-III inh,VIM-2 inhibitor,IMP-1 inhibitor,M18AAP inhibitor,sPLA2 confirm,BODIPY interf,others
Cc1ccc2nc(/N=C(\N)NC(=O)N3c4ccccc4Sc4ccccc43)nc(C)c2c1,6,-7,-3,-1,.,.,
O=C(CCN1C(=O)/C(=C\c2ccccc2)SC1=S)NNC(=O)c1cccnc1,0,-1,0,7,.,.,
COc1ccc(-c2cc(C#N)nc(Cl)n2)cc1,10,-1,-5,2,.,.,
Cc1ccccc1N1C(=O)C(Cl)=C(N2CCOCC2)C1=O,1,1,-1,20,.,.,
O=C(NC(c1ccc(Cl)cc1)c1cnccn1)C1CCN(CCCOc2ccccc2)CC1 (centres undefined),-7,.,.,.,.,.,
CC(C)C[C@H](NC(=O)c1[nH]cnc1C(=O)N[C@@H](C)C(=O)OC(C)(C)C)C(=O)OC(C)(C)C,23*,.,.,.,-10,-30,
CCOC(=O)[C@]12CCCC=C1N(Cc1ccco1)C(=O)[C@H](CC(=O)N1CCSCC1)C2,4,.,.,.,.,.,
Cc1ccc(NC(=O)c2cnn(-c3ccccc3)c2C)cc1,-7,-2,-4,-3,.,.,
COc1ccc(/C=N/Nc2nc(C)c([N+](=O)[O-])c(N(C)c3ccccc3)n2)cc1OC,4,0,-4,18,.,.,
Cc1c(NC(=S)N/N=C/c2ccc(Br)cc2)c(=O)n(-c2ccccc2)n1C,20*,0,-4,13,20*,-9,
COc1ccc(C(=O)NNC(=S)NC(=O)c2ccc(OC)cc2)cc1,20*,-1,1,-2,26*,-10,
Cc1ccc2[nH]ccc(=O)c2c1,11,-2,-2,-4,.,.,
COc1cccc(NC(=O)Nc2c(-c3ccc(F)cc3)nc3ncccn23)c1,0,.,.,.,.,.,
NS(=O)(=O)c1cccc(NC(=O)c2cccs2)c1,21*,-3,0,3,3,-4,
O=C(Nc1ccccc1Cl)c1ccc2nc(N3CCOCC3)sc2c1,-3,-2,-2,-3,.,.,
CC(C)(C)c1ccc(C(=O)NCC(=O)NNC(=O)c2ccccc2O)cc1,21*,.,.,.,13,-5,
Cc1ccc(NC(=S)NNC(=O)c2nnn(-c3ccccc3)c2C)cc1,36*,-3,-2,7,31*,-3,535nm interf DR=>122
CN1OC[C@@H]2CN3C(=NCCc4ccccc4)Sc4ccccc4[C@@H]3C[C@@H]21,-5,.,.,.,.,.,
COC(=O)[C@]12C[C@H](CC(=O)NCc3cccs3)C(=O)N(CCc3ccc(OC)c(OC)c3)C1=C[C@H](C1CCCC1)O[C@@H]2C,-15,.,.,.,.,.,
O=C(NC1=C(Nc2ccc(Cl)cc2)C(=O)c2ccccc2C1=O)c1ccccc1,13,1,-1,-13,.,.,
C/C(=N/NC(=O)c1ccco1)c1ccc(NC(=O)c2ccc(F)cc2)cc1,23*,-1,-2,-3,10,-8,
O=C(CSc1nnc(-c2cccnc2)n1C1CCCCC1)N1CCCC1,1,.,.,.,.,.,
COc1ccccc1CCNC(=O)c1cc(-c2ccccn2)nc2ccccc12,20*,.,.,.,-7,-22,
O=C(CN1CCN(C2CCCCC2)CC1)NCCC1=CCCCC1,20*,-3,-3,-4,4,-19,
O=C(O)c1sccc1OCc1ccccc1,1,0,-5,2,.,.,
